Where a SMILES comes first, the peptide text is derived from it. [ ]: non-standard residue; d: D form. The star is where a group is joined. Phe(4-guanidino) = N=C(N)Nc1ccc(C[C@H](N)C(=O)O)cc1; Phe(4-NH2) = Nc1ccc(C[C@H](N)C(=O)O)cc1; Tryptamide = c1ccc2c(CCN*)c[nH]c2c1; βAla = NCCC(=O)O
Assays:
[1] = target: T1, Proprotein convertase subtilisin/kexin type 6 (Homo sapiens, UniProt P29122); experiment: Inhibition of recombinant human PACE4 expressed in S2 insect cells using pyroGlu-Arg-Thr-Lys-Arg-AMC peptide as substrate after 1 hr by spectrofluorometry
T1 sequence (P29122 whole entry): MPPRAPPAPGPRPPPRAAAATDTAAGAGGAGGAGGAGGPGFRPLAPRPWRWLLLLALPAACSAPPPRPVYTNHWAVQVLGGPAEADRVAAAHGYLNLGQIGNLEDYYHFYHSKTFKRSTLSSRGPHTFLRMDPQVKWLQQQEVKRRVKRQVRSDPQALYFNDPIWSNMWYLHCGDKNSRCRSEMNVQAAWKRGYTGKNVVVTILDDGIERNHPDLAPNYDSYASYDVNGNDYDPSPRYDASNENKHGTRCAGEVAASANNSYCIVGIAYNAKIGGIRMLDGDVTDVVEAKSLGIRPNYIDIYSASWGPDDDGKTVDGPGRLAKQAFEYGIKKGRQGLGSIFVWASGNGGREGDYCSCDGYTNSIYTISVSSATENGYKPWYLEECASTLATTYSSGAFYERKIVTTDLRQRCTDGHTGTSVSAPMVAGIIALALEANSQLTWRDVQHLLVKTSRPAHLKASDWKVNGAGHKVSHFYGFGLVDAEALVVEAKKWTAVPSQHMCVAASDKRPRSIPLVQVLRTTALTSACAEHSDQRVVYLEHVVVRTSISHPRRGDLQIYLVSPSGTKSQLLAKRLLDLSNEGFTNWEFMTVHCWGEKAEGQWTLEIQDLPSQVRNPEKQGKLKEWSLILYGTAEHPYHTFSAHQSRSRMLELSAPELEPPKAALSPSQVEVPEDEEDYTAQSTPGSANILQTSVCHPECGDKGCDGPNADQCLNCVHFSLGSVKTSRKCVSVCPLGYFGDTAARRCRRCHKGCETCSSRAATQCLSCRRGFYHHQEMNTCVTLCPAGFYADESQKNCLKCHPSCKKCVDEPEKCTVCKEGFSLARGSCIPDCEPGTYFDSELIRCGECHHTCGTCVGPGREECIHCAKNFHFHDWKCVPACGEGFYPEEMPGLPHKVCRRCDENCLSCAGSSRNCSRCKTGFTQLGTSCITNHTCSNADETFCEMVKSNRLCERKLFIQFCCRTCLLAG
Outline: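 Human recombinant PACE4 made in S2 insect cells and purified. Assay buffer 20 mM Bis-Tris pH 6.5, 1 mM CaCl2, 1.8 g/L BSA. Substrate 100 µM per well, inhibitors 0–10 µM, 2 units enzyme. Fluorescence (ex 370/em 460 nm) followed in real time for 1 h. Ki from IC50 by Cheng–Prusoff; duplicate or triplicate.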

[2] = Half life in human plasma by ion chromatogram-based analysis; type: ADME, cell-free
Outline: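 Peptide at 50 µM was incubated at 37 °C in human serum from male AB plasma. At each time point, plasma was precipitated with MeOH containing Fmoc-Leu-OH internal standard, centrifuged and filtered. Samples were analysed by UPLC-MS. The peptide/standard ratio of total ion chromatogram peak area was expressed relative to 0 h.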

DU-145 [3] = experiment: Cytotoxicity against human DU145 cells assessed as effect on live cells >10 uM after 1.5 hrs by propidium iodide-staining based FACS analysis; type: cell-based; settings: du-145, 1.5 h
Outline: (§1)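 DU145 cells (200 000 per well) exposed to peptides in serum-free medium for 1.5 h at 1, 10, 50 and 100 µM, or 1, 10, 15, 20, 30, 50, 100 µM for the dose-response set. Cells trypsinized, washed, resuspended in PBS, PI added (final 10 µg/mL), fluorescence read by flow cytometry; IC50(PI) from the dose-response curve; at least two independent experiments.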

DU-145 [4] = experiment: Antiproliferative activity against human DU145 cells after 72 hrs by MTT assay; type: functional, cell-based; settings: DU-145, 72 h
Outline: (§2)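 MTT assay run 72 h. Seeding was ~1500 cells/well for DU145 and ~2500 cells/well for LNCaP, in RPMI 1640 with 5% FBS (DU145) or 10% FBS (LNCaP). Medium was changed after 24 h, then inhibitor added at 1–300 µM or 1–150 µM. MTT was added at 1 g/L final for 4 h and formazan dissolved in 2-propanol/HCl. Readings were relative to vehicle (water, 0.1% DMSO). IC50 was from at least two independent experiments.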

LNCaP [5] = experiment: Antiproliferative activity against human LNCAP cells after 72 hrs by MTT assay; type: functional, cell-based; outline: as §2
Homo sapiens = species: Homo sapiens; experiment: Selectivity ratio of Ki for recombinant human furin to Ki for recombinant human PACE4
Outline: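 Ki values came from human recombinant enzymes expressed in S2 insect cells. Furin was assayed in 100 mM HEPES pH 7.5, 1 mM CaCl2, 1 mM β-mercaptoethanol and 1.8 g/L BSA. PACE4 was assayed in 20 mM Bis-Tris pH 6.5, 1 mM CaCl2 and 1.8 g/L BSA. Substrate was pERTKR-AMC at 100 µM, with inhibitor at 0–10 µM. Fluorescence (ex 370/em 460 nm) was read for 1 h, and Ki derived by Cheng-Prusoff.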

Furin = Furin (Homo sapiens, UniProt P09958); experiment: Inhibition of recombinant human furin expressed in S2 insect cells using pyroGlu-Arg-Thr-Lys-Arg-AMC peptide as substrate after 1 hr by spectrofluorometry
Outline: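 Furin was human recombinant from S2 insect cells, purified. Buffer 100 mM HEPES pH 7.5, 1 mM CaCl2, 1 mM β-mercaptoethanol, 1.8 g/L BSA. Substrate 100 µM per well, inhibitors 0–10 µM, 2 units enzyme. Real-time fluorescence (ex 370/em 460 nm) over 1 h. Ki by Cheng–Prusoff; duplicate or triplicate.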

[6] = Drug uptake in human DU145 cells at 1 uM after 1 hr using FITC labelled compound by flow cytometric analysis relative to FITC-[betaAla]-LLLLRVKR-NH2 peptide; type: ADME, cell-based; settings: du-145, 1 h
Outline: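 DU145 cells were plated at 200000 per dish and grown 48 h at 37 °C. They were exposed to 1 µM N-terminally FITC-labelled peptide for 1 h at 37 °C, then trypsinized, washed and resuspended in PBS. PI at 10 µg/mL was added to gate out dead cells. Parallel tubes were quenched with 0.04% trypan blue to remove membrane-bound signal. Flow cytometry counted at least 10000 events.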

DU-145 [7] = experiment: Antiproliferative activity against human DU145 cells up to 300 uM after 72 hrs by MTT assay relative to control; type: functional; outline: as §2
LNCaP [8] = experiment: Antiproliferative activity against human LNCAP cells up to 300 uM after 72 hrs by MTT assay relative to control; type: functional; outline: as §2
DU-145 [9] = experiment: Cytotoxicity against human DU145 cells assessed as effect on live cells up to 100 uM after 1.5 hrs by propidium iodide-staining based FACS analysis; type: cell-based; settings: du-145, 1.5 h; outline: as §1

Furin, sequence (P09958 whole entry): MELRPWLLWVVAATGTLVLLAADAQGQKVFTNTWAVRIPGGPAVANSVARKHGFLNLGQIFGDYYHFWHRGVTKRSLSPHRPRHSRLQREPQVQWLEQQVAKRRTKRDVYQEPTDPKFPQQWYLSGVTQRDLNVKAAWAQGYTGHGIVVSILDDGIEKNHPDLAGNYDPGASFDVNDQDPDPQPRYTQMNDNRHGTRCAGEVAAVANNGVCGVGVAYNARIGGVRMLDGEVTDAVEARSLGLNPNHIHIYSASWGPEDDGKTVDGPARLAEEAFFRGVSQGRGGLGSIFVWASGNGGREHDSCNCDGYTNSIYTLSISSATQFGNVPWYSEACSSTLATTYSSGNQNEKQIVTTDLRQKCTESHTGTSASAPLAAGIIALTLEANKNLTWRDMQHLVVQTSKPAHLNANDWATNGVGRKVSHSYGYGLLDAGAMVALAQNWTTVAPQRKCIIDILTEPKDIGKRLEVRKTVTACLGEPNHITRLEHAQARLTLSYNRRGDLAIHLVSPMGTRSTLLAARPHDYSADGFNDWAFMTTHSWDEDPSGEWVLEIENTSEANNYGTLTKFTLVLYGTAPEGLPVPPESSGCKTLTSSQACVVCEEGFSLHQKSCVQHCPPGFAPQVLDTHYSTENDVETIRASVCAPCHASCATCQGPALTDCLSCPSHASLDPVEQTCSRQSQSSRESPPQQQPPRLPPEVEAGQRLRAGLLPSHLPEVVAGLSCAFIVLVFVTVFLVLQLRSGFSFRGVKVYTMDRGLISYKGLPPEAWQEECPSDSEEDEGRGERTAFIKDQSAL

Compound | Ki [1] [nM] | IC50 (DU-145 [4]) [µM] | Ratio Ki (Homo sapiens) | Ki (Furin) [nM] | other results
CC(=O)N[C@H](CC(C)C)C(=O)N[C@@H](CC(C)C)C(=O)N[C@@H](CC(C)C)C(=O)N[C@@H](CC(C)C)C(=O)N[C@@H](CCCNC(=N)N)C(=O)N[C@H](C(=O)N[C@@H](CCCCN)C(=O)N[C@@H](CCCNC(=N)N)C(=O)NCCc1ccc(C(=N)N)cc1)C(C)C | 68 | 41 | 10 | 700 | IC50 (LNCaP [5]): 67 µM
CC(=O)N[C@@H](CC(C)C)C(=O)N[C@@H](CC(C)C)C(=O)N[C@@H](CC(C)C)C(=O)N[C@@H](CC(C)C)C(=O)N[C@@H](CCCNC(=N)N)C(=O)N[C@H](C(=O)N[C@@H](CCCCN)C(=O)N[C@@H](CCCNC(=N)N)C(=O)N[C@@H](Cc1ccc(NC(=N)N)cc1)C(N)=O)C(C)C (Ac-LLLLRVKR[Phe(4-guanidino)]-NH2) | 11 | 83 | 13 | 140 | IC50 (LNCaP [5]): 92 µM
CC(C)C[C@H](NC(=O)CCN)C(=O)N[C@@H](CC(C)C)C(=O)N[C@@H](CC(C)C)C(=O)N[C@@H](CC(C)C)C(=O)N[C@@H](CCCNC(=N)N)C(=O)N[C@H](C(=O)N[C@@H](CCCCN)C(=O)N[C@@H](CCCNC(=N)N)C(=O)NCCc1c[nH]c2ccccc12)C(C)C (H-[βAla]LLLLRVKR-Tryptamide) | – | – | – | – | fold change (FC) [6]: 3.5
CC(C)C[C@H](NC(=O)CCN)C(=O)N[C@@H](CC(C)C)C(=O)N[C@@H](CC(C)C)C(=O)N[C@@H](CC(C)C)C(=O)N[C@@H](CCCNC(=N)N)C(=O)N[C@H](C(=O)N[C@@H](CCCCN)C(=O)N[C@@H](CCCNC(=N)N)C(=O)N[C@@H](CCCCN)C(N)=O)C(C)C (H-[βAla]LLLLRVKRK-NH2) | – | – | – | – | Drug uptake [6]: Active
CC(C)C[C@H](NC(=O)CCN)C(=O)N[C@@H](CC(C)C)C(=O)N[C@@H](CC(C)C)C(=O)N[C@@H](CC(C)C)C(=O)N[C@@H](CCCNC(=N)N)C(=O)N[C@H](C(=O)N[C@@H](CCCCN)C(=O)N[C@@H](CCCNC(=N)N)C(=O)N[C@@H](CCCNC(=N)N)C(N)=O)C(C)C (H-[βAla]LLLLRVKRR-NH2) | – | – | – | – | Drug uptake [6]: Active
CC(C)C[C@H](NC(=O)CCN)C(=O)N[C@@H](CC(C)C)C(=O)N[C@@H](CC(C)C)C(=O)N[C@@H](CC(C)C)C(=O)N[C@@H](CCCNC(=N)N)C(=O)N[C@H](C(=O)N[C@@H](CCCCN)C(=O)N[C@@H](CCCNC(=N)N)C(=O)N[C@@H](Cc1c[nH]c2ccccc12)C(N)=O)C(C)C (H-[βAla]LLLLRVKRW-NH2) | – | – | – | – | fold change (FC) [6]: 2
Ac-LLLLRVKRA-NH2 | 37 | 160 | 6 | 210 | –
Ac-LLLLRVKRD-NH2 | 30 | 230 | 2 | 74 | –
Ac-LLLLRVKRF-NH2 | 20 | 70 | 4 | 74 | IC50 (LNCaP [5]): 170 µM
Ac-LLLLRVKRG-NH2 | 44 | – | 11 | 500 | Activity (DU-145 [7]): <50%
Ac-LLLLRVKRH-NH2 | 33 | – | 4 | 140 | Activity (DU-145 [7]): <50%
Ac-LLLLRVKRI-NH2 | 64 | 72 | 5 | 290 | Activity (LNCaP [8]): <50%
Ac-LLLLRVKRM-NH2 | 32 | 130 | 5 | 170 | –
Ac-LLLLRVKRQ-NH2 | 43 | 210 | 5 | 190 | –
Ac-LLLLRVKRS-NH2 | 64 | 240 | 5 | 330 | –
Ac-LLLLRVKRT-NH2 | 22 | 170 | 5 | 100 | –
Ac-LLLLRVKRV-NH2 | 38 | 170 | 5 | 200 | –

Second part, led by results:

Ki [1] [nM] | IC50 (DU-145 [4]) [µM] | Ratio Ki (Homo sapiens) | Ki (Furin) [nM] | Compound | other results
70 | 14 | 4 | 280 | CC(=O)N[C@H](CC(C)C)C(=O)N[C@@H](CC(C)C)C(=O)N[C@@H](CC(C)C)C(=O)N[C@@H](CC(C)C)C(=O)N[C@@H](CCCNC(=N)N)C(=O)N[C@H](C(=O)N[C@@H](CCCCN)C(=O)N[C@@H](CCCNC(=N)N)C(=O)NCCc1c[nH]c2ccccc12)C(C)C | half-life [2]: 48 min; Activity (DU-145 [3]): Toxic; IC50 (LNCaP [5]): 18 µM
32 | 139 | 4 | 130 | CC(=O)N[C@@H](CC(C)C)C(=O)N[C@@H](CC(C)C)C(=O)N[C@@H](CC(C)C)C(=O)N[C@@H](CC(C)C)C(=O)N[C@@H](CCCNC(=N)N)C(=O)N[C@H](C(=O)N[C@@H](CCCCN)C(=O)N[C@@H](CCCNC(=N)N)C(=O)N[C@@H](Cc1ccc(N)cc1)C(N)=O)C(C)C (Ac-LLLLRVKR[Phe(4-NH2)]-NH2) | IC50 (LNCaP [5]): 170 µM
– | – | 20 | – | Ac-LLLLRVKR-NH2 | –
58 | – | 4 | 260 | Ac-LLLLRVKRE-NH2 | Activity (DU-145 [7]): <50%
150 | 130 | 17 | 2600 | Ac-LLLLRVKRK-NH2 | Activity (DU-145 [9]): Non-Toxic
170 | 90 | 6 | 990 | Ac-LLLLRVKRL-NH2 | –
28 | – | 5 | 130 | Ac-LLLLRVKRN-NH2 | Activity (DU-145 [7]): <50%
250 | 210 | 4 | 990 | Ac-LLLLRVKRP-NH2 | –
160 | 71 | 16 | 2500 | Ac-LLLLRVKRR-NH2 | Activity (DU-145 [9]): Non-Toxic; Activity (LNCaP [8]): <50%
29 | 25 | 4 | 110 | Ac-LLLLRVKRW-NH2 | Activity (DU-145 [3]): Toxic; IC50 (LNCaP [5]): 31 µM
29 | 100 | 2 | 64 | Ac-LLLLRVKRY-NH2 | –
